Calls of active or inactive are those of the source. The rule behind the calls is not given here.
How the values were obtained:
Rattus norvegicus [1] = test: Anticonvulsant activity in Sprague-Dawley rat assessed as inhibition of maximal electroshock-induced seizures at 30 mg/kg, po after 15 mins
Mus musculus [2] = test: Anticonvulsant activity in CF1 albino mouse assessed as inhibition of subcutaneous pentylenetetrazole-induced seizures at 30 mg/kg, ip after 4 hrs; type: functional, organism-based; set-up: dose 30 mg/kg
Procedure, shortened: (§1)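 Adult male CF no. 1 albino mice (18-25 g) dosed ip with compound suspended in 0.5% methylcellulose (0.01 mL/g). Convulsant: pentylenetetrazol dissolved in 0.9% saline as a 0.85% solution for mice, given subcutaneously.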

Mus musculus [3] = test: Anticonvulsant activity in CF1 albino mouse assessed as inhibition of subcutaneous pentylenetetrazole-induced seizures at 300 mg/kg, ip after 0.5 hrs; type: functional, organism-based; set-up: dose 300 mg/kg
Procedure, shortened: as §1

Mus musculus [4] = test: Teratogenic effect in SWV mouse assessed as fetuses with neural tube deffects at 172 mg/kg, ip administered on morning of day 8 of gestation; type: toxicity, organism-based; set-up: dose 172 mg/kg, route intraperitoneal; details: in vivo
Procedure, shortened: (§2)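 Two-month-old nulligravid SWV females were mated overnight and checked for vaginal plugs the next morning; gestation onset was set at 10 p.m. the previous night. On gestation day 8.5, each dam received a single ip injection (0.55-2.7 mmol/kg range) or vehicle (25% aqueous Cremophor EL) at 10 μL/g body weight. Litters were scored for implants, resorptions, live and dead fetuses, and fetuses with neural tube defects.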

Mus musculus [5] = test: Teratogenic effect in SWV mouse assessed as live fetuses at 340 mg/kg, ip administered on morning of day 8 of gestation; type: toxicity, organism-based; set-up: dose 340 mg/kg, route intraperitoneal; details: in vivo
Procedure, shortened: (§3)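 SWV inbred mice: two-month-old nulligravid females mated overnight with males and checked for vaginal plugs next morning; gestation onset taken as 10 p.m. the previous night. On gestation day 8.5 each dam got one ip injection, 0.55–2.7 mmol/kg, in 25% aqueous Cremophor EL (vehicle controls dosed alike), 10 μL/g body weight. Litters and implants tallied; resorptions and live fetuses reported as counts with percentages.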

Mus musculus [6] = test: Neurotoxicity in CF1 albino mouse assessed as motor impairment at 100 mg/kg, ip after 4 hrs; type: toxicity, organism-based; set-up: dose 100 mg/kg, route intraperitoneal; details: in vivo
Mus musculus [7] = test: Teratogenic effect in SWV mouse assessed as fetuses with neural tube deffects at 562 mg/kg, ip administered on morning of day 8 of gestation; type: toxicity, organism-based; set-up: dose 562 mg/kg, route intraperitoneal; details: in vivo
Procedure, shortened: as §2

Mus musculus [8] = test: Anticonvulsant activity in CF1 albino mouse assessed as inhibition of subcutaneous pentylenetetrazole-induced seizures at 100 mg/kg, ip after 0.5 hrs; type: functional, organism-based; set-up: dose 100 mg/kg
Procedure, shortened: as §1

Mus musculus [9] = test: Anticonvulsant activity in CF1 albino mouse assessed as inhibition of maximal electroshock-induced seizures at 30 mg/kg, ip after 0.5 hrs; type: functional, organism-based; set-up: dose 30 mg/kg
Procedure, shortened: (§4)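 Test compounds suspended in 0.5% methylcellulose and given ip to adult male CF no. 1 albino mice (18-25 g) at 0.01 mL/g body weight before maximal electroshock challenge.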

Mus musculus [10] = test: Teratogenic effect in SWV mouse assessed as fetuses with neural tube deffects at 340 mg/kg, ip administered on morning of day 8 of gestation; type: toxicity, organism-based; set-up: dose 340 mg/kg, route intraperitoneal; details: in vivo
Procedure, shortened: as §2

Mus musculus [11] = test: Anticonvulsant activity in CF1 albino mouse assessed as inhibition of subcutaneous pentylenetetrazole-induced seizures at 100 mg/kg, ip after 4 hrs; type: functional, organism-based; set-up: dose 100 mg/kg
Procedure, shortened: as §1

Rattus norvegicus [12] = test: Neurotoxicity in Sprague-Dawley rat assessed as motor impairment at 30 mg/kg, po after 0.25 to 4 hrs; details: in vivo
Mus musculus [13] = test: Teratogenic effect in SWV mouse assessed as resorptions at 340 mg/kg, ip administered on morning of day 8 of gestation; type: toxicity, organism-based; set-up: dose 340 mg/kg, route intraperitoneal; details: in vivo
Procedure, shortened: as §3

Mus musculus [14] = test: Teratogenic effect in SWV mouse assessed as resorptions at 562 mg/kg, ip administered on morning of day 8 of gestation; type: toxicity, organism-based; set-up: dose 562 mg/kg, route intraperitoneal; details: in vivo
Procedure, shortened: as §3

Mus musculus [15] = test: Neurotoxicity in CF1 albino mouse assessed as motor impairment at 30 mg/kg, ip after 0.5 hrs; type: toxicity, organism-based; set-up: dose 30 mg/kg, route intraperitoneal; details: in vivo
Rattus norvegicus [16] = organism: Rattus norvegicus; test: Protective index, ratio of TD50 for rat to ED50 for maximal electroshock-induced rat seizure model
Mus musculus [17] = test: Anticonvulsant activity in CF1 albino mouse assessed as inhibition of maximal electroshock-induced seizures at 300 mg/kg, ip after 4 hrs; type: functional, organism-based; set-up: dose 300 mg/kg
Procedure, shortened: as §4

Rattus norvegicus [18] = test: Anticonvulsant activity in po dosed rat assessed as inhibition of maximal electroshock-induced seizures
Mus musculus [19] = test: Anticonvulsant activity in CF1 albino mouse assessed as inhibition of subcutaneous pentylenetetrazole-induced seizures at 30 mg/kg, ip after 0.5 hrs; type: functional, organism-based; set-up: dose 30 mg/kg
Procedure, shortened: as §1

Mus musculus [20] = test: Teratogenic effect in SWV mouse assessed as live fetuses at 562 mg/kg, ip administered on morning of day 8 of gestation; type: toxicity, organism-based; set-up: dose 562 mg/kg, route intraperitoneal; details: in vivo
Procedure, shortened: as §3

Mus musculus [21] = test: Teratogenic effect in SWV mouse assessed as live fetuses at 172 mg/kg, ip administered on morning of day 8 of gestation; type: toxicity, organism-based; set-up: dose 172 mg/kg, route intraperitoneal; details: in vivo
Procedure, shortened: as §2

Mus musculus [22] = test: Anticonvulsant activity in CF1 albino mouse assessed as inhibition of maximal electroshock-induced seizures at 30 mg/kg, ip after 4 hrs; type: functional, organism-based; set-up: dose 30 mg/kg
Procedure, shortened: as §4

Mus musculus [23] = test: Neurotoxicity in CF1 albino mouse assessed as motor impairment at 30 mg/kg, ip after 4 hrs; type: toxicity, organism-based; set-up: dose 30 mg/kg, route intraperitoneal; details: in vivo
Mus musculus [24] = test: Neurotoxicity in CF1 albino mouse assessed as motor impairment at 100 mg/kg, ip after 0.5 hrs; type: toxicity, organism-based; set-up: dose 100 mg/kg, route intraperitoneal; details: in vivo
Mus musculus [25] = test: Anticonvulsant activity in CF1 albino mouse assessed as inhibition of maximal electroshock-induced seizures at 300 mg/kg, ip after 0.5 hrs; type: functional, organism-based; set-up: dose 300 mg/kg
Procedure, shortened: as §4

Mus musculus [26] = test: Neurotoxicity in CF1 albino mouse assessed as motor impairment at 300 mg/kg, ip after 4 hrs; type: toxicity, organism-based; set-up: dose 300 mg/kg, route intraperitoneal; details: in vivo
Mus musculus [27] = test: Neurotoxicity in CF1 albino mouse assessed as motor impairment at 300 mg/kg, ip after 0.5 hrs; type: toxicity, organism-based; set-up: dose 300 mg/kg, route intraperitoneal; details: in vivo
Mus musculus [28] = test: Teratogenic effect in SWV mouse assessed as resorptions at 172 mg/kg, ip administered on morning of day 8 of gestation; type: toxicity, organism-based; set-up: dose 172 mg/kg, route intraperitoneal; details: in vivo
Procedure, shortened: as §3

Mus musculus [29] = test: Anticonvulsant activity in CF1 albino mouse assessed as inhibition of subcutaneous pentylenetetrazole-induced seizures at 300 mg/kg, ip after 4 hrs; type: functional, organism-based; set-up: dose 300 mg/kg
Procedure, shortened: as §1

Mus musculus [30] = test: Teratogenic effect in SWV mouse assessed as live fetuses at 164 mg/kg, ip administered on morning of day 8 of gestation; type: toxicity, organism-based; set-up: dose 164 mg/kg, route intraperitoneal; details: in vivo
Mus musculus [31] = test: Teratogenic effect in SWV mouse assessed as fetuses with neural tube deffects at 537 mg/kg, ip administered on morning of day 8 of gestation; type: toxicity, organism-based; set-up: dose 537 mg/kg, route intraperitoneal; details: in vivo
Mus musculus [32] = test: Teratogenic effect in SWV mouse assessed as resorptions at 537 mg/kg, ip administered on morning of day 8 of gestation; type: toxicity, organism-based; set-up: dose 537 mg/kg, route intraperitoneal; details: in vivo
Mus musculus [33] = test: Teratogenic effect in SWV mouse assessed as live fetuses at 537 mg/kg, ip administered on morning of day 8 of gestation; type: toxicity, organism-based; set-up: dose 537 mg/kg, route intraperitoneal; details: in vivo
Mus musculus [34] = test: Teratogenic effect in SWV mouse assessed as resorptions at 805 mg/kg, ip administered on morning of day 8 of gestation; type: toxicity, organism-based; set-up: dose 805 mg/kg, route intraperitoneal; details: in vivo
Mus musculus [35] = test: Teratogenic effect in SWV mouse assessed as live fetuses at 325 mg/kg, ip administered on morning of day 8 of gestation; type: toxicity, organism-based; set-up: dose 325 mg/kg, route intraperitoneal; details: in vivo
Mus musculus [36] = test: Teratogenic effect in SWV mouse assessed as resorptions at 325 mg/kg, ip administered on morning of day 8 of gestation; type: toxicity, organism-based; set-up: dose 325 mg/kg, route intraperitoneal; details: in vivo
Mus musculus [37] = test: Teratogenic effect in SWV mouse assessed as fetuses with neural tube deffects at 164 mg/kg, ip administered on morning of day 8 of gestation; type: toxicity, organism-based; set-up: dose 164 mg/kg, route intraperitoneal; details: in vivo
Mus musculus [38] = test: Anticonvulsant activity in CF1 albino mouse assessed as inhibition of maximal electroshock-induced seizures at 100 mg/kg, ip after 0.5 hrs; type: functional, organism-based; set-up: dose 100 mg/kg
Procedure, shortened: as §4

Mus musculus [39] = test: Teratogenic effect in SWV mouse assessed as resorptions at 164 mg/kg, ip administered on morning of day 8 of gestation; type: toxicity, organism-based; set-up: dose 164 mg/kg, route intraperitoneal; details: in vivo
Mus musculus [40] = test: Teratogenic effect in SWV mouse assessed as fetuses with neural tube deffects at 325 mg/kg, ip administered on morning of day 8 of gestation; type: toxicity, organism-based; set-up: dose 325 mg/kg, route intraperitoneal; details: in vivo

For CCCC(C(=O)Nc1ccc(S(N)(=O)=O)cc1)C(C)CC (configuration not stated), the Activity (Rattus norvegicus [1]) was “inactive”, the Activity (Mus musculus [2]) was “inactive” and the Activity (Mus musculus [3]) was “inactive”. For the same molecule, the Activity (Mus musculus [4]) was 7.8%, the Activity (Mus musculus [5]) was 66.7% and the Activity (Mus musculus [6]) was “Non-toxic”. For the same molecule, the Activity (Mus musculus [7]) was 7.1%, the Activity (Mus musculus [8]) was “inactive” and the Activity (Mus musculus [9]) was “inactive”. The Activity (Mus musculus [10]) was 5%, the Activity (Mus musculus [11]) was “inactive” and the Activity (Rattus norvegicus [12]) was “Non-toxic”. For the same molecule, the Activity (Mus musculus [13]) was 33.3%, the Activity (Mus musculus [14]) was 50% and the Activity (Mus musculus [15]) was “Non-toxic”. For the same molecule, the “Ratio TD50/ED50” value (Rattus norvegicus [16]) was greater than 13.9, the Activity (Mus musculus [17]) was “Active” and the ED50 (Rattus norvegicus [18]) was 35.8 mg/kg. The Activity (Mus musculus [19]) was “inactive”, the Activity (Mus musculus [20]) was 50% and the Activity (Mus musculus [21]) was 88%. For the same molecule, the Activity (Mus musculus [22]) was “inactive”, the Activity (Mus musculus [23]) was “Non-toxic” and the Activity (Mus musculus [24]) was “Non-toxic”. For the same molecule, the Activity (Mus musculus [25]) was “Active”, the Activity (Mus musculus [26]) was “Non-toxic” and the Activity (Mus musculus [27]) was “Non-toxic”. The Activity (Mus musculus [28]) was 12% and the Activity (Mus musculus [29]) was “inactive”.
With CCC(CC(C)C)C(=O)Nc1ccc(S(N)(=O)=O)cc1 (configuration not stated) the Activity (Mus musculus [30]) was 95.4%, the Activity (Mus musculus [2]) was “inactive” and the Activity (Mus musculus [3]) was “inactive”. The Activity (Mus musculus [6]) was “Non-toxic”, the Activity (Mus musculus [8]) was “inactive” and the Activity (Mus musculus [9]) was “inactive”. The Activity (Mus musculus [31]) was 50%, the Activity (Mus musculus [32]) was 96.2% and the Activity (Mus musculus [11]) was “inactive”. For the same molecule, the Activity (Rattus norvegicus [12]) was “Non-toxic”, the Activity (Mus musculus [15]) was “Non-toxic” and the Activity (Mus musculus [17]) was “Active”. For the same molecule, the Activity (Mus musculus [19]) was “inactive”, the Activity (Mus musculus [33]) was 3.8% and the Activity (Mus musculus [34]) was 100%. The Activity (Mus musculus [35]) was 50.4%, the Activity (Mus musculus [36]) was 49.6% and the Activity (Mus musculus [37]) was 0.9%. The Activity (Mus musculus [38]) was “inactive”, the Activity (Mus musculus [22]) was “inactive” and the Activity (Mus musculus [23]) was “Non-toxic”. For the same molecule, the Activity (Mus musculus [24]) was “Non-toxic”, the Activity (Mus musculus [25]) was “inactive” and the Activity (Mus musculus [26]) was “Non-toxic”. For the same molecule, the Activity (Mus musculus [39]) was 6.6%, the Activity (Mus musculus [27]) was “Non-toxic” and the Activity (Mus musculus [40]) was 22.7%. The Activity (Mus musculus [29]) was “inactive”.

Reference: ChEMBL document CHEMBL1155468, “Syntheses and evaluation of anticonvulsant profile and teratogenicity of novel amide derivatives of branched aliphatic carboxylic acids with 4-aminobenzensulfonamide” (J Med Chem, 2010)
